In ChEMBL document CHEMBL1129566 (J Med Chem, 1996):
≈ marks a conversion by molar mass, not a printed value.

Tested on: Citrobacter freundii
Test: In vitro minimum inhibitory concentration required to produce antibacterial activity against Citrobacter freundii 902
Format: functional
Summary of the method: (§1)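 Two-fold agar dilution on Mueller-Hinton agar. Overnight broth cultures diluted in fresh broth to […]; 10⁴ CFU/spot applied by inoculating apparatus onto plates with graded drug concentrations. Incubated 18 h at 37 °C; MIC taken as the lowest concentration giving complete growth inhibition.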

Row | Structure (SMILES) | MIC
1 | CO/N=C(\C(=O)N[C@@H]1C(=O)N2C(C(=O)O)=C(/C=C3\CCN(CC(F)(F)F)C3=O)CS[C@H]12)c1csc(N)n1 | 0.25 µg/mL (≈ 0.446 µM)
2 | Nc1nc(/C(=N/O)C(=O)N[C@@H]2C(=O)N3C(C(=O)O)=C(/C=C4\CCCN(c5ccccc5)C4=O)CS[C@H]23)cs1 | 1 µg/mL (≈ 1.8 µM)
3 | Nc1nc(/C(=N/OCCF)C(=O)N[C@@H]2C(=O)N3C(C(=O)O)=C(/C=C4\CCN(CC(F)(F)F)C4=O)CS[C@H]23)cs1 | 1 µg/mL (≈ 1.69 µM)

Results, then the compound that gave them:

Row | MIC | Structure (SMILES)
4 | ≤ 0.06 µg/mL | C=CCN1CC/C(=C\C2=C(C(=O)O)N3C(=O)[C@@H](NC(=O)/C(=N\O)c4csc(N)n4)[C@H]3SC2)C1=O
5 | 0.25 µg/mL (≈ 0.462 µM) | Nc1nc(/C(=N/O)C(=O)N[C@@H]2C(=O)N3C(C(=O)O)=C(/C=C4\CCN(c5ccccc5)C4=O)CS[C@H]23)cs1
6 | ≤ 0.12 µg/mL | Nc1nc(/C(=N/O)C(=O)N[C@@H]2C(=O)N3C(C(=O)O)=C(/C=C4\CCN(c5cccnc5)C4=O)CS[C@H]23)cs1

Tested on: Escherichia coli
Test: In vitro minimum inhibitory concentration required to produce antibacterial activity against Escherichia coli 25922
Format: functional
Summary of the method: as §1

Row | Structure (SMILES) | MIC
7 | CO/N=C(\C(=O)N[C@@H]1C(=O)N2C(C(=O)O)=C(/C=C3\CCN(CC(F)(F)F)C3=O)CS[C@H]12)c1csc(N)n1 | 0.25 µg/mL (≈ 0.446 µM)
8 | Nc1nc(/C(=N/O)C(=O)N[C@@H]2C(=O)N3C(C(=O)O)=C(/C=C4\CCCN(c5ccccc5)C4=O)CS[C@H]23)cs1 | 1 µg/mL (≈ 1.8 µM)
9 | Nc1nc(/C(=N/OCCF)C(=O)N[C@@H]2C(=O)N3C(C(=O)O)=C(/C=C4\CCN(CC(F)(F)F)C4=O)CS[C@H]23)cs1 | 0.5 µg/mL (≈ 0.844 µM)

Now from value to compound:

Row | MIC | Structure (SMILES)
10 | ≤ 0.06 µg/mL | C=CCN1CC/C(=C\C2=C(C(=O)O)N3C(=O)[C@@H](NC(=O)/C(=N\O)c4csc(N)n4)[C@H]3SC2)C1=O
11 | 0.25 µg/mL (≈ 0.462 µM) | Nc1nc(/C(=N/O)C(=O)N[C@@H]2C(=O)N3C(C(=O)O)=C(/C=C4\CCN(c5ccccc5)C4=O)CS[C@H]23)cs1
12 | ≤ 0.12 µg/mL | Nc1nc(/C(=N/O)C(=O)N[C@@H]2C(=O)N3C(C(=O)O)=C(/C=C4\CCN(c5cccnc5)C4=O)CS[C@H]23)cs1

Tested on: Enterococcus faecalis
Test: In vitro minimum inhibitory concentration required to produce antibacterial activity against Enterococcus faecalis ATCC 29212
Format: functional
Summary of the method: as §1

Row | Structure (SMILES) | MIC
13 | CO/N=C(\C(=O)N[C@@H]1C(=O)N2C(C(=O)O)=C(/C=C3\CCN(CC(F)(F)F)C3=O)CS[C@H]12)c1csc(N)n1 | > 32 µg/mL
14 | Nc1nc(/C(=N/O)C(=O)N[C@@H]2C(=O)N3C(C(=O)O)=C(/C=C4\CCCN(c5ccccc5)C4=O)CS[C@H]23)cs1 | 8 µg/mL (≈ 14.4 µM)
15 | Nc1nc(/C(=N/OCCF)C(=O)N[C@@H]2C(=O)N3C(C(=O)O)=C(/C=C4\CCN(CC(F)(F)F)C4=O)CS[C@H]23)cs1 | 32 µg/mL (≈ 54 µM)

Now from value to compound:

Row | MIC | Structure (SMILES)
16 | 1 µg/mL (≈ 1.98 µM) | C=CCN1CC/C(=C\C2=C(C(=O)O)N3C(=O)[C@@H](NC(=O)/C(=N\O)c4csc(N)n4)[C@H]3SC2)C1=O
17 | 0.25 µg/mL (≈ 0.462 µM) | Nc1nc(/C(=N/O)C(=O)N[C@@H]2C(=O)N3C(C(=O)O)=C(/C=C4\CCN(c5ccccc5)C4=O)CS[C@H]23)cs1
18 | 0.5 µg/mL (≈ 0.923 µM) | Nc1nc(/C(=N/O)C(=O)N[C@@H]2C(=O)N3C(C(=O)O)=C(/C=C4\CCN(c5cccnc5)C4=O)CS[C@H]23)cs1

Tested on: Enterobacter cloacae
Test: In vitro minimum inhibitory concentration required to produce antibacterial activity against Enterobacter cloacae 908SSI
Format: functional
Summary of the method: as §1

Row | Structure (SMILES) | MIC
19 | CO/N=C(\C(=O)N[C@@H]1C(=O)N2C(C(=O)O)=C(/C=C3\CCN(CC(F)(F)F)C3=O)CS[C@H]12)c1csc(N)n1 | 1 µg/mL (≈ 1.78 µM)
20 | Nc1nc(/C(=N/O)C(=O)N[C@@H]2C(=O)N3C(C(=O)O)=C(/C=C4\CCCN(c5ccccc5)C4=O)CS[C@H]23)cs1 | 4 µg/mL (≈ 7.21 µM)
21 | Nc1nc(/C(=N/OCCF)C(=O)N[C@@H]2C(=O)N3C(C(=O)O)=C(/C=C4\CCN(CC(F)(F)F)C4=O)CS[C@H]23)cs1 | 2 µg/mL (≈ 3.38 µM)

Further lines, results first:

Row | MIC | Structure (SMILES)
22 | 0.25 µg/mL (≈ 0.495 µM) | C=CCN1CC/C(=C\C2=C(C(=O)O)N3C(=O)[C@@H](NC(=O)/C(=N\O)c4csc(N)n4)[C@H]3SC2)C1=O
23 | 0.5 µg/mL (≈ 0.925 µM) | Nc1nc(/C(=N/O)C(=O)N[C@@H]2C(=O)N3C(C(=O)O)=C(/C=C4\CCN(c5ccccc5)C4=O)CS[C@H]23)cs1
24 | ≤ 0.12 µg/mL | Nc1nc(/C(=N/O)C(=O)N[C@@H]2C(=O)N3C(C(=O)O)=C(/C=C4\CCN(c5cccnc5)C4=O)CS[C@H]23)cs1

Tested on: Pseudomonas aeruginosa
Test: In vitro minimum inhibitory concentration required to produce antibacterial activity against Pseudomonas aeruginosa ATCC 27853
Format: functional
Summary of the method: as §1

Row | Structure (SMILES) | MIC
25 | CO/N=C(\C(=O)N[C@@H]1C(=O)N2C(C(=O)O)=C(/C=C3\CCN(CC(F)(F)F)C3=O)CS[C@H]12)c1csc(N)n1 | 8 µg/mL (≈ 14.3 µM)
26 | Nc1nc(/C(=N/O)C(=O)N[C@@H]2C(=O)N3C(C(=O)O)=C(/C=C4\CCCN(c5ccccc5)C4=O)CS[C@H]23)cs1 | > 32 µg/mL
27 | Nc1nc(/C(=N/OCCF)C(=O)N[C@@H]2C(=O)N3C(C(=O)O)=C(/C=C4\CCN(CC(F)(F)F)C4=O)CS[C@H]23)cs1 | 8 µg/mL (≈ 13.5 µM)

Second part, the compound after the results:

Row | MIC | Structure (SMILES)
28 | 16 µg/mL (≈ 31.7 µM) | C=CCN1CC/C(=C\C2=C(C(=O)O)N3C(=O)[C@@H](NC(=O)/C(=N\O)c4csc(N)n4)[C@H]3SC2)C1=O
29 | 16 µg/mL (≈ 29.6 µM) | Nc1nc(/C(=N/O)C(=O)N[C@@H]2C(=O)N3C(C(=O)O)=C(/C=C4\CCN(c5ccccc5)C4=O)CS[C@H]23)cs1
30 | 16 µg/mL (≈ 29.5 µM) | Nc1nc(/C(=N/O)C(=O)N[C@@H]2C(=O)N3C(C(=O)O)=C(/C=C4\CCN(c5cccnc5)C4=O)CS[C@H]23)cs1

Tested on: Staphylococcus aureus
Test: In vitro minimum inhibitory concentration required to produce antibacterial activity against Staphylococcus aureus 743 MRSA
Format: functional
Summary of the method: as §1

Row | Structure (SMILES) | MIC
31 | CO/N=C(\C(=O)N[C@@H]1C(=O)N2C(C(=O)O)=C(/C=C3\CCN(CC(F)(F)F)C3=O)CS[C@H]12)c1csc(N)n1 | 8 µg/mL (≈ 14.3 µM)
32 | Nc1nc(/C(=N/O)C(=O)N[C@@H]2C(=O)N3C(C(=O)O)=C(/C=C4\CCCN(c5ccccc5)C4=O)CS[C@H]23)cs1 | 32 µg/mL (≈ 57.7 µM)
33 | Nc1nc(/C(=N/OCCF)C(=O)N[C@@H]2C(=O)N3C(C(=O)O)=C(/C=C4\CCN(CC(F)(F)F)C4=O)CS[C@H]23)cs1 | 16 µg/mL (≈ 27 µM)

Other lines, results leading:

Row | MIC | Structure (SMILES)
34 | 16 µg/mL (≈ 31.7 µM) | C=CCN1CC/C(=C\C2=C(C(=O)O)N3C(=O)[C@@H](NC(=O)/C(=N\O)c4csc(N)n4)[C@H]3SC2)C1=O
35 | 8 µg/mL (≈ 14.8 µM) | Nc1nc(/C(=N/O)C(=O)N[C@@H]2C(=O)N3C(C(=O)O)=C(/C=C4\CCN(c5ccccc5)C4=O)CS[C@H]23)cs1
36 | 8 µg/mL (≈ 14.8 µM) | Nc1nc(/C(=N/O)C(=O)N[C@@H]2C(=O)N3C(C(=O)O)=C(/C=C4\CCN(c5cccnc5)C4=O)CS[C@H]23)cs1

Tested on: Staphylococcus aureus
Test: In vitro minimum inhibitory concentration required to produce antibacterial activity against Staphylococcus aureus 887MSSA
Format: functional
Summary of the method: as §1

Row | Structure (SMILES) | MIC
37 | CO/N=C(\C(=O)N[C@@H]1C(=O)N2C(C(=O)O)=C(/C=C3\CCN(CC(F)(F)F)C3=O)CS[C@H]12)c1csc(N)n1 | 8 µg/mL (≈ 14.3 µM)
38 | Nc1nc(/C(=N/O)C(=O)N[C@@H]2C(=O)N3C(C(=O)O)=C(/C=C4\CCCN(c5ccccc5)C4=O)CS[C@H]23)cs1 | 2 µg/mL (≈ 3.61 µM)
39 | Nc1nc(/C(=N/OCCF)C(=O)N[C@@H]2C(=O)N3C(C(=O)O)=C(/C=C4\CCN(CC(F)(F)F)C4=O)CS[C@H]23)cs1 | 4 µg/mL (≈ 6.75 µM)

Now from value to compound:

Row | MIC | Structure (SMILES)
40 | 1 µg/mL (≈ 1.98 µM) | C=CCN1CC/C(=C\C2=C(C(=O)O)N3C(=O)[C@@H](NC(=O)/C(=N\O)c4csc(N)n4)[C@H]3SC2)C1=O
41 | 0.5 µg/mL (≈ 0.925 µM) | Nc1nc(/C(=N/O)C(=O)N[C@@H]2C(=O)N3C(C(=O)O)=C(/C=C4\CCN(c5ccccc5)C4=O)CS[C@H]23)cs1
42 | 1 µg/mL (≈ 1.85 µM) | Nc1nc(/C(=N/O)C(=O)N[C@@H]2C(=O)N3C(C(=O)O)=C(/C=C4\CCN(c5cccnc5)C4=O)CS[C@H]23)cs1

Tested on: Streptococcus pneumoniae
Test: In vitro minimum inhibitory concentration required to produce antibacterial activity against Streptococcus pneumoniae 1/37(pen r)
Format: functional
Summary of the method: as §1

Row | Structure (SMILES) | MIC
43 | CO/N=C(\C(=O)N[C@@H]1C(=O)N2C(C(=O)O)=C(/C=C3\CCN(CC(F)(F)F)C3=O)CS[C@H]12)c1csc(N)n1 | 0.5 µg/mL (≈ 0.892 µM)
44 | Nc1nc(/C(=N/O)C(=O)N[C@@H]2C(=O)N3C(C(=O)O)=C(/C=C4\CCCN(c5ccccc5)C4=O)CS[C@H]23)cs1 | 4 µg/mL (≈ 7.21 µM)
45 | Nc1nc(/C(=N/OCCF)C(=O)N[C@@H]2C(=O)N3C(C(=O)O)=C(/C=C4\CCN(CC(F)(F)F)C4=O)CS[C@H]23)cs1 | 1 µg/mL (≈ 1.69 µM)

The remaining lines, values ahead:

Row | MIC | Structure (SMILES)
46 | 1 µg/mL (≈ 1.98 µM) | C=CCN1CC/C(=C\C2=C(C(=O)O)N3C(=O)[C@@H](NC(=O)/C(=N\O)c4csc(N)n4)[C@H]3SC2)C1=O
47 | 2 µg/mL (≈ 3.7 µM) | Nc1nc(/C(=N/O)C(=O)N[C@@H]2C(=O)N3C(C(=O)O)=C(/C=C4\CCN(c5ccccc5)C4=O)CS[C@H]23)cs1
48 | 2 µg/mL (≈ 3.69 µM) | Nc1nc(/C(=N/O)C(=O)N[C@@H]2C(=O)N3C(C(=O)O)=C(/C=C4\CCN(c5cccnc5)C4=O)CS[C@H]23)cs1

Tested on: Streptococcus pneumoniae
Test: Minimum inhibitory concentration for antibacterial activity against Streptococcus pneumoniae Q19 (pen s)
Format: functional
Summary of the method: as §1

Row | Structure (SMILES) | MIC
49 | CO/N=C(\C(=O)N[C@@H]1C(=O)N2C(C(=O)O)=C(/C=C3\CCN(CC(F)(F)F)C3=O)CS[C@H]12)c1csc(N)n1 | ≤ 0.03 µg/mL
50 | Nc1nc(/C(=N/O)C(=O)N[C@@H]2C(=O)N3C(C(=O)O)=C(/C=C4\CCCN(c5ccccc5)C4=O)CS[C@H]23)cs1 | 0.12 µg/mL (≈ 0.216 µM)
51 | Nc1nc(/C(=N/OCCF)C(=O)N[C@@H]2C(=O)N3C(C(=O)O)=C(/C=C4\CCN(CC(F)(F)F)C4=O)CS[C@H]23)cs1 | ≤ 0.06 µg/mL

Second part, the compound after the results:

Row | MIC | Structure (SMILES)
52 | ≤ 0.06 µg/mL | C=CCN1CC/C(=C\C2=C(C(=O)O)N3C(=O)[C@@H](NC(=O)/C(=N\O)c4csc(N)n4)[C@H]3SC2)C1=O
53 | 0.06 µg/mL (≈ 0.111 µM) | Nc1nc(/C(=N/O)C(=O)N[C@@H]2C(=O)N3C(C(=O)O)=C(/C=C4\CCN(c5ccccc5)C4=O)CS[C@H]23)cs1
54 | 0.12 µg/mL (≈ 0.222 µM) | Nc1nc(/C(=N/O)C(=O)N[C@@H]2C(=O)N3C(C(=O)O)=C(/C=C4\CCN(c5cccnc5)C4=O)CS[C@H]23)cs1
